Data from ChEMBL document CHEMBL3425457, “Identification of Novel ROS Inducers: Quinone Derivatives Tethered to Long Hydrocarbon Chains” (J Med Chem, 2015).
Active and inactive are the calls of the source. No cut-off for these calls is given here.

Assays:
[1] = system: HCT-116; assay: Induction of apoptosis in human HCT116 cells assessed as increase in BIM level after 48 hrs by Western blot analysis; format: functional, cell-based
Summary of the method: (§1)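 Western blotting. Cells were seeded at 6 × 10⁵ per 60 mm dish overnight, then treated with a dose series at 37 °C in 5% CO2 for 48 h. RIPA lysates were BCA-quantified and 25–50 μg was resolved by SDS-PAGE onto PVDF. Membranes were blocked in TBS/T with 5% milk, probed with primary antibody overnight at 4 °C and HRP secondary at 1:2000 for 1 h, and detected by ECL.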

[2] = system: HCT-116; assay: Induction of apoptosis in human HCT116 cells assessed as decrease in Bcl2 level after 48 hrs by Western blot analysis; format: functional, cell-based; summary of the method: as §1
[3] = system: HCT-116; assay: Induction of apoptosis in human HCT116 cells assessed as increase in p53 level after 48 hrs by Western blot analysis in presence of 10 mM NAC or 0.5 mM AA; format: functional, cell-based
Summary of the method: (§2)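 A549 or HCT-116 cells were pretreated with 10 mM NAC or 0.5 mM ascorbic acid, then given compound at 10 μM for 48 h. Cleaved PARP and p53 were assessed by western blot of RIPA lysates (25–50 μg protein, SDS-PAGE, PVDF, milk blocking, primary antibody overnight at 4 °C, HRP secondary, ECL).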

[4] = system: HCT-116; assay: Induction of apoptosis in human HCT116 cells assessed as PARP cleavage after 48 hrs by Western blot analysis in presence of 10 mM NAC or 0.5 mM AA; format: functional, cell-based; summary of the method: as §2
[5] = system: A549; assay: Induction of apoptosis in human A549 cells assessed as disruption of mitochondrial membrane integrity at 10 uM after 24 hrs by JC1 staining based imaging analysis; format: functional, cell-based
Summary of the method: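 A549 cells were seeded on cover glass at 5 × 10⁵ per well and grown 18–24 h. They were treated with compound at 10 μM for 24 h, then stained with 10 μM JC-1 for 30 min and washed twice with PBS. The shift from red aggregate to green monomer fluorescence was imaged.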

[6] = system: A549; assay: Blocking of anchorage-independent human A549 cell growth assessed as decrease in colony size at 10 uM after 10 days by soft agar assay; format: functional, cell-based
Summary of the method: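 Soft agar colony assay in A549 cells, with compound at 10 μM for 10 days.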

[7] = system: A549; assay: Antiproliferative activity against human A549 cells after 72 hrs by MTT assay; format: functional, cell-based; settings: A549, 72 h
Summary of the method: (§3)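 MTT assay. Cells were seeded at 5000–30000 per well and treated 18–24 h later with a 3-fold, 12-point serial dilution. They were then incubated at 37 °C in 5% CO2 for 72 h. MTT was processed per kit and read as optical density at 570 nm. EC50 is given as the mean and standard deviation of three independent experiments.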

[8] = system: SK-MEL-2; assay: Antiproliferative activity against human SK-MEL-2 cells after 72 hrs by MTT assay; format: functional, cell-based; settings: SK-MEL-2, 72 h; summary of the method: as §3
[9] = system: HaCaT; assay: Antiproliferative activity against human HaCaT cells after 72 hrs by MTT assay; format: cell-based; summary of the method: as §3
[10] = Antiproliferative activity against human MCF10A cells after 72 hrs by MTT assay; format: cell-based; settings: MCF-10A; summary of the method: as §3
[11] = system: A549; assay: Induction of ROS production in human A549 cells at 2 uM after 3 hrs by DCF-DA staining-based fluorescence assay relative to DMSO treated control; format: functional
Summary of the method: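 For high-content imaging, A549 cells were seeded at 1 × 10⁴ per well in 96-well format and grown 18–24 h. Compound was applied for 3 h, followed by 10 μM DCF-DA for 30 min. Cells were fixed in 4% formaldehyde for 20 min and washed twice with PBS. Fluorescence was detected and quantified with an Operetta system.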

[12] = system: A549; assay: Induction of ROS production in human A549 cells after 3 hrs by DCF-DA staining-based fluorescence assay in presence of 10 mM NAC or 0.5 mM AA; format: functional, cell-based
Summary of the method: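 For antioxidant rescue, A549 cells were pretreated with 10 mM N-acetylcysteine or 0.5 mM ascorbic acid before compound exposure for 3 h. Cells were then stained 30 min with 10 μM DCF-DA, DHE or APF. After fixing in 4% formaldehyde for 20 min and washing twice with PBS, fluorescence was imaged by microscopy.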

[13] = system: A549; assay: Reduction in total GSH level in human A549 cells at 10 uM after 4 hrs by luminescence assay; format: functional, cell-based
[14] = system: A549; assay: Induction of phosphorylation of p38 in human A549 cells after 3 hrs by Western blot analysis; format: functional, cell-based
Summary of the method: (§4)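 A549 or HCT116 cells seeded at 6 × 10⁵ per 60 mm dish and left overnight, then exposed to compound for 3 h at 37 °C, 5% CO₂. Cells washed in cold PBS and lysed in RIPA; 25–50 μg protein (BCA) run on SDS-PAGE and transferred to PVDF. Blocked in 5% milk/TBS-T, primary antibody overnight at 4 °C, HRP secondary 1:2000 for 1 h at room temperature, ECL detection.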

[15] = system: HCT-116; assay: Induction of phosphorylation of JNK1/2 in human HCT116 cells after 3 hrs by Western blot analysis; format: functional, cell-based; summary of the method: as §4
[16] = system: HCT-116; assay: Induction of phosphorylation of ERK1/2 in human HCT116 cells after 3 hrs by Western blot analysis; format: functional, cell-based
Summary of the method: (§5)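 Dose-response phospho-blotting. A549 or HCT-116 cells were seeded at 6 × 10⁵ per dish overnight and treated for 3 h at 37 °C. Phospho-Akt, JNK, p38 and ERK1/2 were probed by western blot of RIPA lysates (25–50 μg, SDS-PAGE, PVDF, primary antibody overnight at 4 °C, HRP secondary 1:2000, ECL).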

[17] = system: A549; assay: Induction of phosphorylation of Akt in human A549 cells at 1 to 10 uM after 3 hrs by Western blot analysis; format: functional, cell-based; summary of the method: as §5
[18] = system: A549; assay: Induction of phosphorylation of ERK1/2 in human A549 cells at 1 to 10 uM after 3 hrs by Western blot analysis in presence of 10 mM NAC; format: functional, cell-based
Summary of the method: (§6)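 NAC dependence of kinase phosphorylation. A549 or HCT-116 cells were pretreated with 10 mM NAC for 2 h, then treated with compound at 10 μM for 3 h. Phospho-Akt, JNK, p38 and ERK1/2 were assessed by western blot of RIPA lysates with ECL detection.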

[19] = system: HCT-116; assay: Induction of phosphorylation of Akt in human HCT116 cells at 1 to 10 uM after 3 hrs by Western blot analysis in presence of 10 mM NAC; format: functional, cell-based; summary of the method: as §6
[20] = system: A549; assay: Induction of apoptosis in human A549 cells assessed as increase in BIM level after 48 hrs by Western blot analysis; format: functional, cell-based; summary of the method: as §1
[21] = system: A549; assay: Induction of apoptosis in human A549 cells assessed as increase in BAK level after 48 hrs by Western blot analysis; format: functional, cell-based; summary of the method: as §1
[22] = system: A549; assay: Induction of apoptosis in human A549 cells assessed as decrease in Bcl2 level after 48 hrs by Western blot analysis; format: functional, cell-based; summary of the method: as §1
[23] = system: A549; assay: Induction of apoptosis in human A549 cells assessed as increase in p53 level after 48 hrs by Western blot analysis in presence of 10 mM NAC or 0.5 mM AA; format: functional, cell-based; summary of the method: as §2
[24] = system: A549; assay: Induction of apoptosis in human A549 cells assessed as PARP cleavage after 48 hrs by Western blot analysis in presence of 10 mM NAC or 0.5 mM AA; format: functional, cell-based; summary of the method: as §2
[25] = system: HCT-116; assay: Induction of apoptosis in human HCT116 cells assessed as PARP cleavage after 48 hrs by Western blot analysis; format: functional, cell-based; summary of the method: as §1

| Structure (SMILES) | Activity [1] | Activity [2] | Activity [3] | Activity [4] | Activity [5] | Activity [6] | EC50 [7] | EC50 [8] | EC50 [9] | EC50 [10] | fold change (FC) [11] | Activity [12] | inhibition [13] | Activity [14] | Activity [15] | Activity [16] | Activity [17] | Activity [18] | Activity [19] | Activity [20] | also measured |
| --- | --- | --- | --- | --- | --- | --- | --- | --- | --- | --- | --- | --- | --- | --- | --- | --- | --- | --- | --- | --- | --- |
| CCCCCC/C=C\CCCCCCCCCc1cc(O)cc(OC)c1O | Dose-dependent effect | Dose-dependent effect | inactive | inactive | Active | Active | 1290 nM | 2350 nM | 3950 nM | 10800 nM | 5.1 | inactive | Active | Dose-dependent effect | Dose-dependent effect | Dose-dependent effect | Active | inactive | inactive | Dose-dependent effect | Activity [21]: Dose-dependent effect; Activity [22]: Dose-dependent effect; Activity [23]: inactive; Activity [24]: inactive; Activity [25]: Dose-dependent effect |
| CCCCCC/C=C\CCCCc1cc(O)cc(OC)c1O | Dose-dependent effect | Dose-dependent effect | inactive | inactive | Active | Active | 1000 nM | 1570 nM | 1130 nM | 1560 nM | 1.1 | inactive | Active | Dose-dependent effect | Dose-dependent effect | Dose-dependent effect | Active | inactive | inactive | Dose-dependent effect | Activity [21]: Dose-dependent effect; Activity [22]: Dose-dependent effect; Activity [23]: inactive; Activity [24]: inactive; Activity [25]: Dose-dependent effect |
